What was measured:
Hepatitis C virus = assay: Antiviral activity against HCV assessed at 15 uM by ELISA; format: functional, Hepacivirus hominis
Outline: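 HCV replicon replication in GS4.1 cells, read by ELISA-based replicon assay at a single test concentration of 15 µM of drug; reported as % inhibition.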

[1] = Cytotoxicity against human GS4.1 cells at 15 uM; format: cell-based
Outline: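 Cellular toxicity of drug at a single test concentration of 15 µM in GS4.1 (HCV replicon) cells; reported as % toxicity.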

Yellow fever virus = assay: Antiviral activity against YFV infected in BHK21 cells assessed as inhibition of virus-induced cytopathic effect at 15 uM; format: functional; conditions: BHK-21
[2] = Cytotoxicity against YFV infected BHK21 cells at 15 uM; format: cell-based, Mesocricetus auratus; conditions: hamster, bhk-21, 15 µM
dengue virus type 2 = assay: Antiviral activity against DENV infected in BHK21 cells assessed as inhibition of virus-induced cytopathic effect at 15 uM; format: functional; conditions: BHK-21
Outline: (§1)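 Single test concentration 15 µM of drug in acutely infected BHK cells; inhibition of virus-induced cytopathogenicity read by CPE assay, reported as % inhibition.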

[3] = Cytotoxicity against DENV infected BHK21 cells at 15 uM; format: cell-based, Mesocricetus auratus; conditions: hamster, bhk-21, 15 µM
Outline: (§2)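 Cellular toxicity measured at a single test concentration of 15 µM of drug in BHK cells run alongside the flavivirus CPE assays; reported as % toxicity.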

West Nile virus = assay: Antiviral activity against WNV infected in BHK21 cells assessed as inhibition of virus-induced cytopathic effect at 15 uM; format: functional; conditions: BHK-21; outline: as §1
[4] = Cytotoxicity against WNV infected BHK21 cells at 15 uM; format: cell-based, Mesocricetus auratus; conditions: hamster, bhk-21, 15 µM; outline: as §2

O=C(Nc1ncnc2c1ncn2Cc1cn([C@H]2C[C@H](O)[C@@H](CO)O2)nn1)c1ccccc1
inhibition at 15 µM (Hepatitis C virus): 9.02%
Activity [1]: -3.55%
inhibition at 15 µM (Yellow fever virus): 8.76%
Activity [2]: -2.91%
inhibition at 15 µM (dengue virus type 2): 1.02%
Activity [3]: 5.54%
inhibition at 15 µM (West Nile virus): -1.16%
Activity [4]: 5.54%

Cc1ccc(C(=O)OC[C@H]2O[C@@H](n3cc(Cn4ccc5c(Cl)ncnc54)nn3)C[C@@H]2OC(=O)c2ccc(C)cc2)cc1
inhibition at 15 µM (Hepatitis C virus): 49.2%
Activity [1]: 20.77%
inhibition at 15 µM (dengue virus type 2): -1.05%
Activity [3]: 0.31%
inhibition at 15 µM (West Nile virus): -2.95%
Activity [4]: 0.31%

Nc1ncnc2c1ncn2Cc1cn([C@H]2C[C@H](O)[C@@H](CO)O2)nn1
inhibition at 15 µM (Hepatitis C virus): 7.54%
Activity [1]: -0.61%
inhibition at 15 µM (Yellow fever virus): 8.36%
Activity [2]: -2.12%
inhibition at 15 µM (dengue virus type 2): 1.02%
Activity [3]: 7.85%
inhibition at 15 µM (West Nile virus): -0.43%
Activity [4]: 7.85%

OC[C@H]1O[C@@H](n2cc(Cn3cnc4c3ncn3ccnc43)nn2)C[C@@H]1O
inhibition at 15 µM (Hepatitis C virus): 6.07%
Activity [1]: -2.24%
inhibition at 15 µM (Yellow fever virus): 4.39%
Activity [2]: -11.67%
inhibition at 15 µM (dengue virus type 2): 2.23%
Activity [3]: -2.95%
inhibition at 15 µM (West Nile virus): -2.44%
Activity [4]: -2.95%

Cc1ccc(C(=O)OC[C@H]2O[C@@H](n3cc(Cn4ccc(=O)[nH]c4=O)nn3)C[C@@H]2OC(=O)c2ccc(C)cc2)cc1
inhibition at 15 µM (Hepatitis C virus): 11.3%
Activity [1]: -4.12%
inhibition at 15 µM (dengue virus type 2): 0.82%
Activity [3]: 3.37%
inhibition at 15 µM (West Nile virus): -2.84%
Activity [4]: 3.37%

Nc1ncnc2c1ccn2Cc1cn([C@H]2C[C@H](O)[C@@H](CO)O2)nn1
inhibition at 15 µM (Hepatitis C virus): -3.8%
Activity [1]: -3.79%
inhibition at 15 µM (Yellow fever virus): 11%
Activity [2]: 4.48%
inhibition at 15 µM (dengue virus type 2): 3.43%
Activity [3]: 3.14%
inhibition at 15 µM (West Nile virus): 2.42%
Activity [4]: 3.14%

C#CCn1cnc2c(N)ncnc21
inhibition at 15 µM (Hepatitis C virus): 2.99%
Activity [1]: -10.4%
inhibition at 15 µM (Yellow fever virus): -2.81%
Activity [2]: -7.46%
inhibition at 15 µM (dengue virus type 2): -3.4%
Activity [3]: 3.8%
inhibition at 15 µM (West Nile virus): -1.77%
Activity [4]: 3.8%

C#CCn1ccc2c(Cl)ncnc21
inhibition at 15 µM (Hepatitis C virus): 69.2%
Activity [1]: 1.84%
inhibition at 15 µM (Yellow fever virus): -0.25%
Activity [2]: -19.45%
inhibition at 15 µM (dengue virus type 2): -0.85%
Activity [3]: -9.83%
inhibition at 15 µM (West Nile virus): 3.81%
Activity [4]: -9.83%

C#CCn1ccc(=O)[nH]c1=O
inhibition at 15 µM (Hepatitis C virus): 12.1%
Activity [1]: -8.85%
inhibition at 15 µM (Yellow fever virus): -11.3%
Activity [2]: 0.08%
inhibition at 15 µM (dengue virus type 2): -4.6%
Activity [3]: 2.76%
inhibition at 15 µM (West Nile virus): -4.57%
Activity [4]: 2.76%

Nc1nc(Cl)c2ccn(Cc3cn([C@H]4C[C@H](O)[C@@H](CO)O4)nn3)c2n1
inhibition at 15 µM (Hepatitis C virus): 2.93%
Activity [1]: -3.3%
inhibition at 15 µM (Yellow fever virus): 13.3%
Activity [2]: 8.55%
inhibition at 15 µM (dengue virus type 2): 2.49%
Activity [3]: 1.3%
inhibition at 15 µM (West Nile virus): 5.71%
Activity [4]: 1.3%

O=c1ccn(Cc2cn([C@H]3C[C@H](O)[C@@H](CO)O3)nn2)c(=O)[nH]1
inhibition at 15 µM (Hepatitis C virus): 0.04%
Activity [1]: -5.59%
inhibition at 15 µM (Yellow fever virus): 4.59%
Activity [2]: -4.57%
inhibition at 15 µM (dengue virus type 2): 0.75%
Activity [3]: 9.5%
inhibition at 15 µM (West Nile virus): -2.67%
Activity [4]: 9.5%

Cc1ccc(C(=O)OC[C@H]2O[C@@H](n3cc(Cn4ccc(N)nc4=O)nn3)C[C@@H]2OC(=O)c2ccc(C)cc2)cc1
inhibition at 15 µM (Hepatitis C virus): 15.6%
Activity [1]: -8.12%
inhibition at 15 µM (dengue virus type 2): -2.26%
Activity [3]: 4.08%
inhibition at 15 µM (West Nile virus): -3.67%
Activity [4]: 4.08%

Cc1ccc(C(=O)OC[C@H]2O[C@@H](n3cc(Cn4ccc5c(Cl)nc(N)nc54)nn3)C[C@@H]2OC(=O)c2ccc(C)cc2)cc1
inhibition at 15 µM (Hepatitis C virus): 32.1%
Activity [1]: 6.49%
inhibition at 15 µM (dengue virus type 2): -2.39%
Activity [3]: 0.17%
inhibition at 15 µM (West Nile virus): -1.44%
Activity [4]: 0.17%

Nc1ccn(Cc2cn([C@H]3C[C@H](O)[C@@H](CO)O3)nn2)c(=O)n1
inhibition at 15 µM (Hepatitis C virus): 10.1%
Activity [1]: -5.59%
inhibition at 15 µM (Yellow fever virus): 7.89%
Activity [2]: -4.62%
inhibition at 15 µM (dengue virus type 2): 0.95%
Activity [3]: 9.41%
inhibition at 15 µM (West Nile virus): 0.24%
Activity [4]: 9.41%
